# Active and inactive are the calls of the source.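 The calls were made as follows, unless noted: active = visual image review flags a hit and inhibition of aggregation exceeds 20%; inconclusive = visual hit but inhibition at or below 20%; inactive = no hit on visual image review.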
# Experiments:
# [1] = inhibitors of TNFa-induced NFkB p65 translocation, primary screen, imaging, HUVEC, MLSMR starter and 10KST1 sets (AID 438;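 active = inhibition above 20% together with a positive visual image hit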;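 also: compound added about 3h40 before a 20 min TNFalpha stimulation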;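 as to inhibition: signal is the nuclear over cytoplasmic p65 intensity ratio per well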); details: HUVEC TNFa-induced p65 nuclear translocation; cell count: measured here: nuclei count (cytotoxicity indicator), at 2.08 µM; inhibition: at 2 µM, stronger effect = higher value, 0% TNFa-plus-vehicle, 100% no-TNFa wells
# [2] = inhibitors of mutant huntingtin aggregation, primary screen, imaging, exon1htt(103Q)mCFP cells, high-content imaging (AID 483); details: exon1htt(103Q)mCFP cell line, aggregate imaging, at 2 µM; inhibition of aggregation: stronger effect = higher value; nuclei count: measured here: cell count, toxicity;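 also: compound exposure lasted 3 days before fixation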;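 as to nuclei count: percent of the per-plate median nuclei count of sample wells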
# [3] = inhibitors of E-selectin induction by TNFa, primary screen, imaging, HUVEC, immunofluorescence, MLSMR starter and 10KST1 sets (AID 487;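 active = visually confirmed hit in the image check and inhibition above 20%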;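 as to inhibition: signal is fraction of cell area covered by stained E-selectin grains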;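 as to nuclei count: 100% = median nuclei count of all wells on the same plate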); details: HUVEC TNFalpha-induced E-selectin immunofluorescence imaging, at 2 µM; inhibition: stronger effect = higher value; nuclei count: measured here: cell number, toxicity
# [4] = target: Voltage-gated potassium channel subunit beta-2 (Rattus norvegicus) (UniProt P62483); test: KvBeta enzyme negative modulators, primary screen, biochemical, NADPH fluorescence (AID 622;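 active = fluorescence slope higher than the sample average by over 3 SD, cut at about -0.22 in these data, passing the limit was not always enough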;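 also: slope of raw intensity against log time taken from 70 to 1610 s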); details: recombinant KvBeta, 4-cyanobenzaldehyde reduction, at 10 µM, stronger effect = higher value
# Voltage-gated potassium channel subunit beta-2 (Rattus norvegicus), sequence (P62483 whole entry, looked up): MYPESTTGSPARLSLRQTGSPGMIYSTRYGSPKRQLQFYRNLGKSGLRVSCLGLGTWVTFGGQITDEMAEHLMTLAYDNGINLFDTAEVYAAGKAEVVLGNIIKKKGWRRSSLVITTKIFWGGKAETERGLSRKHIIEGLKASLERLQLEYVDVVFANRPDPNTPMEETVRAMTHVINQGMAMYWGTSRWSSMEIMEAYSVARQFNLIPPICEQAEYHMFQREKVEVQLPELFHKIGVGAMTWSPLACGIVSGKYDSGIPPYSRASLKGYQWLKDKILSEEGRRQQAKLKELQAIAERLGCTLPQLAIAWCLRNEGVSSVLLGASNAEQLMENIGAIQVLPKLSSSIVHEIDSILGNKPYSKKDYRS
# [5] = target: Voltage-gated potassium channel subunit beta-2 (Rattus norvegicus) (UniProt P62483); test: KvBeta positive modulators, primary screen, biochemical, NADPH fluorescence (AID 623;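 active = NADPH fluorescence slope more negative than the mean of all samples by about 3 SD, 99.7% confidence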;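 also: fluorescence intensity change per second fitted from 20 to 320 s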); details: Recombinant KvBeta, NADPH fluorescence decrease slope, 10 min; at 10 µM; stronger effect = lower value
# [6] = target: Muscarinic acetylcholine receptor M4 (Homo sapiens) (UniProt P08173); test: compounds altering M4/GIRK thallium flux, either direction, primary screen, M4 allosteric agonist project, cell-based, HEK293 M4/GIRK, BTC-AM (AID 625;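 active = fluorescence slope after compound addition differing from the mean of all tested samples at 99.7% confidence, mostly higher but some lower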;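 also: thallium influx through GIRK channels coupled to M4 in HEK293 cells with BTC-AM dye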); details: at 10 µM, actives lie on both sides
# Muscarinic acetylcholine receptor M4 (Homo sapiens), sequence (P08173 whole entry, looked up): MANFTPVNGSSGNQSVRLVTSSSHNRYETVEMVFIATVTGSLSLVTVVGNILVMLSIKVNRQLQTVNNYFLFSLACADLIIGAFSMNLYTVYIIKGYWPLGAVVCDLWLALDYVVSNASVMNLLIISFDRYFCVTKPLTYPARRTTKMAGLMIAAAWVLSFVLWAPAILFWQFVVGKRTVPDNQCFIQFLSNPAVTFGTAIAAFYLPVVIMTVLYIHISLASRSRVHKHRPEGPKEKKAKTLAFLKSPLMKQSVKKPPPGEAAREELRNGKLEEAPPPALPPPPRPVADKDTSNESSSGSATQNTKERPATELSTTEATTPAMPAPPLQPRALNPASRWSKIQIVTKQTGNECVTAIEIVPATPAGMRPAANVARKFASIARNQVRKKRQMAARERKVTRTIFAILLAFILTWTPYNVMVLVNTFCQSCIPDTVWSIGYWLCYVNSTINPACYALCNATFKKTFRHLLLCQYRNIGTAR
# Procedure, shortened: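 Material: M4/GIRK1/GIRK2 stable HEK293 cell line. Medium: pH 7.3 thallium assay buffer. Dosing: single compound concentration, 10 µM final. Schedule: 1 h dye loading, 2 min kinetic read. Measured by: kinetic fluorescence with BTC-AM dye. Read-out: post-addition slope, 15–24 s, of baseline-normalized fluorescence. Benchmarks: carbachol and DMSO controls.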
# [7] = inhibitors of Sendai virus-induced IRF3 signaling, primary screen, TLR/RLR signaling modifier project, cell-based, Sendai virus stimulus, luciferase, 10K MLSCN set (AID 602276;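 active = inhibition at or above 50% at 10 µM; inactive = inhibition below 50%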;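 also: firefly luciferase from ISG56 promoter only with Renilla not read in this screen; 0% = Sendai virus plus DMSO and 100% = medium plus DMSO without virus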); details: HEK293 RL24 IRF3 luciferase reporter, at 10 µM, stronger effect = higher value
# [8] = inhibitors of poly I:C-induced TLR3 signaling, primary screen, cell-based, poly I:C stimulus, luciferase, 10K MLSCN set (AID 602277;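 active = inhibition of the reporter signal at or above 50%; inactive = inhibition below 50%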); details: HEK293-TLR3 RL24 IRF3 luciferase reporter, at 10 µM, stronger effect = higher value
Compound,cell count [1],inhibition [1],inhibition of aggregation [2],nuclei count [2] [%],inhibition [3],nuclei count [3] [%],fluorescence slope [4],NADPH fluorescence slope [5],fluorescence slope [6],inhibition [7],inhibition [8]
O=S(=O)(Nc1cccc2ncccc12)c1cccs1,469,-38% (inactive),-0.2% (inactive),67.2,39.3% (inactive),23.8,-0.486 (inactive),2.1e-05 (inactive),0.0108 (active),-7.18% (inactive),-3.78% (inactive)
COc1cc(=O)[nH]c(SCc2c(F)c(F)c(F)c(F)c2F)n1,546,2.2% (inactive),6.7% (inactive),87.6,-11.4% (inactive),104,-0.436 (inactive),-4e-05 (inactive),0.00944 (inactive),-4.06% (inactive),22.3% (inactive)
Cn1c(-c2ccc(F)cc2)cnc1NCc1ccccc1,710,-2.3% (inactive),21% (inactive),74.6,-25.9% (inactive),125,-0.471 (inactive),-3e-06 (inactive),0.0028 (inactive),6.58% (inactive),-8.43% (inactive)
Cc1ccc(C)c(-c2nc3cc(N)ccc3o2)c1,407,12.5% (inactive),20.6% (inactive),97.9,-435% (inactive),124,-0.0313 (active),-3e-06 (inactive),0.00545 (inactive),4.93% (inactive),1.69% (inactive)
CC(=O)C1=C(N2CCCCC2)CCC1=O,431,2.3% (inactive),-14.9% (inactive),100,-0.5% (inactive),109,-0.328 (inactive),-1.9e-05 (inactive),0.00689 (inactive),8.02% (inactive),11.2% (inactive)
COC(=O)C1=C(C)OC(N)=C(C#N)C1c1ccccc1 (configuration not stated),428,1.7% (inactive),5.6% (inactive),114,-73.1% (inactive),116,-0.568 (inactive),-6.5e-06 (inactive),0.0048 (inactive),11.5% (inactive),16.7% (inactive)
CC(=O)Nc1nc(-c2ccccc2)nc(C)c1C(C)=O,366,8% (inactive),15% (inactive),88.5,32.4% (inactive),87.6,-0.572 (inactive),2e-05 (inactive),0.0072 (inactive),-8.51% (inactive),2.89% (inactive)
